High-throughput results: PubChem BioAssay, Johns Hopkins Ion Channel Center
RGS4 inh: inhibitors of human RGS4. P49798. HEK293 M3R/RGS4 inducible, Fluo-4 calcium flux; stronger effect = higher value; triggered by carbachol at its EC20. B-score at 10 µM. hit rate 0.45% among 310,000;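 active = B-score, a plate-corrected calcium signal, over three deviations above library mean, with baseline fluorescence within five deviations of library mean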;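 also: RGS4 expression induced by doxycycline in cells with stable M3 receptor; B-score is computed from the integrated fluorescence ratio over baseline after carbachol; higher B-score means a larger calcium signal and so more RGS4 inhibition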
Target sequence (P49798 whole entry, looked up): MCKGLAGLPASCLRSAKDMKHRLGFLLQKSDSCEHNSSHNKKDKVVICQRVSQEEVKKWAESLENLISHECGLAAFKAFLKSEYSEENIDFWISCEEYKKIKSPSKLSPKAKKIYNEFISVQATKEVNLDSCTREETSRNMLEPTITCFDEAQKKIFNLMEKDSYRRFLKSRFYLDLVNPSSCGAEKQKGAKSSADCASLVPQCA
MrgX1 antag: antagonists of human MrgX1 receptor | MRGX1-HEK293 calcium flux, Fluo-4, BAM8-22 antagonism; stronger effect = lower value | Q96LB2 | hit rate 1.3% among 310,000 | B-score at 10 µM;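 active = calcium-response B-score plate-corrected more than 3 library SD below zero, starting fluorescence within 5 deviations, no agonist response on first addition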;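 also: peak minus trough fluorescence over baseline after final BAM8-22 challenge near maximal dose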
Target sequence (Q96LB2 whole entry, looked up): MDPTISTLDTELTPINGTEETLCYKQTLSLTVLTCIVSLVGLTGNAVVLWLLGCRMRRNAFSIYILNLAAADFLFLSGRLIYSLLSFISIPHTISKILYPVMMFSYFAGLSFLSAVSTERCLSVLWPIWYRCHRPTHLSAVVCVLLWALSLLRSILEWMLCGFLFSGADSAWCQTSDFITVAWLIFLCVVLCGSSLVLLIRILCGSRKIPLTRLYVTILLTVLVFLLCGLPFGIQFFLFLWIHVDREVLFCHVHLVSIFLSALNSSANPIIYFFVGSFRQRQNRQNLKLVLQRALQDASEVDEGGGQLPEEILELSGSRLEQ
RGS4 act: potentiators or activators of RGS4; HEK293 M3R/inducible RGS4, carbachol calcium flux Fluo4; stronger effect = lower value; B-score at 10 µM; hit rate 0.92% among 310,000; AID 463111;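 active = B-score of the integrated calcium signal more than 4 SD below the library mean, with starting fluorescence not abnormally high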;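 also: negative B-score means reduced calcium response which marks RGS4 activation or potentiation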
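Material: Inducible-RGS4 HEK293 cells carrying M3 receptor; also added: carbachol at ECmax as muscarinic agonist stimulus; incubation: compound preincubation 20 min at room temperature before agonist; signal: Fluo4-AM (2 µM) calcium-flux fluorescence, kinetic read; measure: integrated calcium ratio converted to B score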
MrgX1 agonist: human MrgX1 receptor agonism, primary screen; MrgX1-HEK293 cells, Fluo-4 calcium fluorescence, agonist mode; stronger effect = higher value; B-score at 10 µM; hit rate 0.44% among 310,000;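 active = calcium response B-score plate-corrected fluorescence ratio at least 3 library SD, with starting fluorescence B-score inside 5 SD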
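Test system: HEK293 cells stably expressing human MrgX1 receptor; Input: fifteen thousand cells per well; Dosing: compound delivered in addition one of three; Schedule: overnight seeding, then 1 h dark dye loading; Technique: Fluo-4 NW calcium fluorescence; Measure: B-scored fluorescence response ratio; Controls: positive and negative controls per plate.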
MrgX1 allo act: allosterically activates human MrgX1 receptor signaling | Q96LB2 | MrgX1-HEK293, Fluo-4 calcium flux, FDSS; stronger effect = higher value | B-score at 10 µM | hit rate 0.63% among 310,000;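 active = plate-corrected calcium response at least 3 library SD above typical, normal starting fluorescence, not activating the receptor alone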;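 also: compound read alongside a low EC10 to EC30 dose of BAM8-22 agonist; peak minus trough fluorescence over baseline measured at the second addition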
MrgX1 PAM conf: human MrgX1 positive allosteric modulation, re-confirmation; shares compounds with MrgX1 allo act; MrgX1-HEK293, Fluo-4 calcium fluorescence, FDSS; activation (ratio percentage), % at 10 µM; hit rate 13% among 1,200; AID 602413;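 active = ratio at least 3 SD above the weak peptide control, stable starting fluorescence, no direct agonism earlier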;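 also: compound followed by low BAM8-22 agonist challenge near EC20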
HEK293 Ca flux: counter-screen for MrgX1 antagonists: effect in parental HEK293 cells. AID 624111. fluorescence ratio F(max-min)/F0 at 10 µM. Fluo-4 calcium fluorescence, FDSS. shares compounds with MrgX1 antag. hit rate 2% among 4,000;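 active = duplicate-averaged calcium fluorescence ratio at least three times the standard deviation of buffer wells, a nonspecific response in parental cells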
HEK293 Ca counter: counter-screen for MrgX1 allosteric activators: effect in parental HEK293 cells; shares compounds with MrgX1 antag; fluorescence ratio F(max-min)/F0 at 10 µM; parental HEK293 calcium flux, Fluo-4 fluorescence ratio; stronger effect = higher value; hit rate 0.4% among 4,000; AID 624114;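 active = calcium fluorescence ratio, averaged over duplicates, at least 3 SD of the buffer-well ratio, meaning a nonspecific response in receptor-free cells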;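 also: untransfected parental HEK293 lacking MrgX1 used as counterscreen for MrgX1 allosteric activators; fluorescence change taken during the second addition on a kinetic imager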
HEK293 Ca cntr2: MrgX1 activator counter-screen hit in parental HEK293 cells; shares compounds with MrgX1 antag; Fluo-4 calcium fluorescence (FDSS); stronger effect = higher value; fluorescence ratio F(max-min)/F0 at 10 µM; hit rate 8.7% among 4,000;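 active = calcium fluorescence ratio at least three times the spread of buffer wells, meaning a non-specific response in parental cells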
Starred values were filed as active, the others as inactive. Rows were chosen to be rich in hits. Some 3.5% of all compounds tested hit in one or more screens of this group.

How did CSc1nc2c(c(=O)[nH]c(=O)n2C)n1Cc1ccccc1Cl do in these assays?
RGS4 inh: inactive; MrgX1 antag: inactive; RGS4 act: inactive; MrgX1 agonist: inactive; MrgX1 allo act: inactive

How did CSCC[C@H](NC(=O)[C@@H]1Cc2ccccc2CN1)C(=O)NC1CCCC1 do in these assays?
RGS4 inh: inactive; MrgX1 antag: inactive; RGS4 act: inactive; MrgX1 agonist: inactive; MrgX1 allo act: 8.5*; MrgX1 PAM conf: inactive; HEK293 Ca flux: inactive; HEK293 Ca counter: inactive; HEK293 Ca cntr2: inactive

How did COC(=O)c1ccccc1NC(=O)Cn1cc2c(n1)CCC(C)C2 (centres undefined) do in these assays?
RGS4 inh: inactive; MrgX1 antag: inactive; RGS4 act: inactive; MrgX1 agonist: inactive; MrgX1 allo act: 23*; MrgX1 PAM conf: inactive; HEK293 Ca flux: inactive; HEK293 Ca counter: inactive; HEK293 Ca cntr2: inactive

What do the screens show for `CCCN1CCC(=O)N([C@H](CSc2ccc(Br)cc2)c2ccccc2)CC1`?
RGS4 inh: inactive; MrgX1 antag: inactive; RGS4 act: inactive; MrgX1 agonist: inactive; MrgX1 allo act: inactive

Results for CCOc1ccc(S(=O)(=O)N2CCC(C(=O)NCC3CCCO3)CC2)cc1C (centres undefined) ?
RGS4 inh: inactive; MrgX1 antag: inactive; RGS4 act: inactive; MrgX1 agonist: inactive; MrgX1 allo act: inactive

How did CCOC(=O)c1sc(Nc2nc(OC)cc(OC)n2)nc1C do in these assays?
RGS4 inh: inactive; MrgX1 antag: inactive; RGS4 act: inactive; MrgX1 agonist: inactive; MrgX1 allo act: inactive

Results for CC(C)c1ccc2c(c1)[C@H]1OCC[C@H]1[C@@H](c1cccs1)N2 ?
RGS4 inh: inactive; MrgX1 antag: inactive; RGS4 act: inactive; MrgX1 agonist: inactive; MrgX1 allo act: 8.3*; MrgX1 PAM conf: 3.3%*; HEK293 Ca flux: inactive; HEK293 Ca counter: inactive; HEK293 Ca cntr2: inactive

What do the screens show for `COc1ccccc1Oc1ncnc2c1oc1ccccc12`?
RGS4 inh: inactive; MrgX1 antag: inactive; RGS4 act: inactive; MrgX1 agonist: inactive; MrgX1 allo act: 15*; MrgX1 PAM conf: 33%*; HEK293 Ca flux: inactive; HEK293 Ca counter: inactive; HEK293 Ca cntr2: inactive

How did CN1CCc2c(OCC(=O)N3CCC(Cc4ccccc4)CC3)cccc2C1=O do in these assays?
RGS4 inh: inactive; MrgX1 antag: inactive; RGS4 act: inactive; MrgX1 agonist: inactive; MrgX1 allo act: 9.8*; MrgX1 PAM conf: inactive; HEK293 Ca flux: inactive; HEK293 Ca counter: inactive; HEK293 Ca cntr2: inactive

How did CCOCCCNC(=S)N1CCCC(c2nc3ccc(C)cc3[nH]2)C1 (centres undefined) do in these assays?
RGS4 inh: inactive; MrgX1 antag: inactive; RGS4 act: inactive; MrgX1 agonist: inactive; MrgX1 allo act: inactive

Results for CCOC(=O)c1sc(NN=C(C(=O)OC)C(=O)OC)c(C(=O)OCC)c1C ?
RGS4 inh: inactive; MrgX1 antag: inactive; RGS4 act: inactive; MrgX1 agonist: inactive; MrgX1 allo act: inactive

Results for CN1/C(=C\C(=S)NC(=O)c2cccc(Br)c2)C(C)(C)c2ccccc21 ?
RGS4 inh: inactive; MrgX1 antag: inactive; RGS4 act: inactive; MrgX1 agonist: inactive; MrgX1 allo act: inactive

How did COc1cc(NC(=O)C2CCCC2)c(OC)cc1Cl do in these assays?
RGS4 inh: inactive; MrgX1 antag: inactive; RGS4 act: inactive; MrgX1 agonist: inactive; MrgX1 allo act: 6.6*; MrgX1 PAM conf: inactive; HEK293 Ca flux: inactive; HEK293 Ca counter: inactive; HEK293 Ca cntr2: inactive
